Scp-1 inhibitor: Scp-1 phosphatase inhibitors, primary screen, biochemical, colorimetric, uHTS; AID 493091, 2011; Carboxy-terminal domain RNA polymerase II polypeptide A small phosphatase 1 (Homo …; 340,000 tested, 0.88% active; inhibition, % at 20 µM; Recombinant Scp1, phosphopeptide, malachite green phosphate absorbance;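 active = inhibition above about 50% at 20 µM, limit read from the data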;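 also: plate controls were DMSO wells with enzyme for no effect and wells lacking enzyme for full effect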
Target sequence (Q9GZU7 76-261 limits assumed): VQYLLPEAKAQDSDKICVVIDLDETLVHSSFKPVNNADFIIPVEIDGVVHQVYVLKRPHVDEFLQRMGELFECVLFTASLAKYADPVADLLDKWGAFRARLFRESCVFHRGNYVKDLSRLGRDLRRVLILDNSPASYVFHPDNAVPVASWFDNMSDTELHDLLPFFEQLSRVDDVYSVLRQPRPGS
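assay system = SCP-1 phosphatase catalytic domain, residues 76-261 | buffer or medium = 50 mM Tris acetate pH 5.5, 0.005% Tween-20, 10 mM MgCl2 | incubation = enzyme reaction 45 min at room temperature, colour 5 min, stabilisation 30 min | signal = Phosphate-binding colour reagent, absorbance read at 630 nm | measure = % inhibition at 20 µM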
STEP inh: STEP phosphatase inhibitors, primary screen, biochemical, fluorescence intensity, uHTS; Tyrosine-protein phosphatase non-receptor type 5 (Homo sapiens), P54829; inhibition, % at 20 µM; recombinant STEP, OMFP fluorogenic substrate; AID 588621, 2011; 360,000 tested, 0.25% active;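 active = inhibition at 20 µM, scaled per plate between control wells, above about 37%, limit read from the data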;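 also: 0% = DMSO with enzyme and substrate and 100% = substrate only without enzyme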
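Assay system: isolated STEP enzyme / Timing: 20 min at room temperature, dark / Doses: 20 µM, 1% DMSO / Technique: fluorescence intensity, excitation 480 nm, emission 540 nm / Reagent: fluorogenic phosphatase substrate OMFP at 25 µM final / Measure: percent inhibition scaled to no-enzyme and uninhibited-enzyme controls, plate-pattern corrected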
DNMT1 block: human DNMT1 methyltransferase inhibitors, primary screen, biochemical, molecular beacon, fluorescence, HinP1I cleavage, uHTS | inhibition (reported as % activation of signal), % at 10 µM | DNA (cytosine-5)-methyltransferase 1 (Homo sapiens), P26358 | 360,000 tested, 0.83% active; in the data active = inhibition above about 50%
SUMO1 PPI mod: modulators of SUMO1 protein-protein interactions, primary screen, biochemical, uHTS; SUMO1 binding to a labelled peptide, TR-FRET, 1 h; Small ubiquitin-related modifier 1 (Homo sapiens), P63165; inhibition, % at 20 µM; 360,000 tested, 0.33% active; AID 602429, 2012; in the data active = inhibition above about 37%
Target sequence (P63165 whole entry, looked up): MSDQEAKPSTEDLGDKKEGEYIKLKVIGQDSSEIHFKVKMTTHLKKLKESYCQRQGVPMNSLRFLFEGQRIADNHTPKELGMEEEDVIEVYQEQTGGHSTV
LMPTP inh: LMPTP phosphatase inhibitors, primary screen, biochemical, fluorescence intensity, uHTS; recombinant LMPTP-A, OMFP fluorogenic substrate; 360,000 tested, 0.22% active; AID 651560, 2012; inhibition, % at 20 µM;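 active = compounds that cut the enzyme signal by at least half of the control window in the single-dose screen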;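 also: plate controls were DMSO wells with enzyme plus substrate for no effect and substrate without enzyme for full effect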
Target sequence (P24666 whole entry, looked up): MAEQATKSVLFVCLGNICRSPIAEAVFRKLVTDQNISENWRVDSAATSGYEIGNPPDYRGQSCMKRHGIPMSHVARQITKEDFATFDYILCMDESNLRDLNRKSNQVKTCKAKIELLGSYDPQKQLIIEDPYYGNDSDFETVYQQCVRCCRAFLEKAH
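Test system – LMPTP-A enzyme · Amount – LMPTP-A at 0.625 nM final in the reaction · Buffer or medium – Bis-Tris pH 6.0, DTT, detergent · Reagent – OMFP 400 µM · Doses – single 20 µM dose · Schedule – reaction 50 min, room temperature, dark · Detection – fluorescence intensity of OMFP turnover product · Evaluation – percent inhibition versus substrate-only and uninhibited controls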
DNMT1 confirm: DNMT1 methyltransferase inhibitor retest, confirmation, biochemical, molecular beacon, fluorescence, single concentration | shares compounds with DNMT1 block | inhibition, % at 10 µM | 2,300 tested, 8% active | AID 602385, 2012 | DNMT1 molecular beacon HinP1I cleavage;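 active = average inhibition of at least 30% in the single-concentration confirmation test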
DNMT1 interf: beacon fluorescence artifact counter-screen. shares compounds with DNMT1 block. DNMT1 molecular beacon spectral interference counterscreen, fluorescence 485/520. activation (fluorescence interference), % at 10 µM. 2,300 tested, 1% active;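 active = activation of at least 30% at 10 µM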;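 also: DNMT1 catalytic domain with a HinP1I cleavage step and a FAM/dabcyl DNA beacon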
Active calls of the source: *; / = not tested or not shown. Hits are enriched below; roughly 1.7% of the tested compounds scored in any of these assays.

SMILES	Scp-1 inhibitor	STEP inh	DNMT1 block	SUMO1 PPI mod	LMPTP inh	DNMT1 confirm	DNMT1 interf
Cc1nc(C)c(C(=O)Nc2nc3c(C)cccc3s2)o1	49	7	79*	17	5	10	0
O=C(Cc1ccc(S(=O)(=O)N2CCOCC2)s1)N1CCN(S(=O)(=O)c2cccc(Cl)c2)CC1	-1	0	-1	-3	2	/	/
CC(=O)NN1C(=O)/C(=C\c2ccccc2)SC1=S	-3	-1	0	-3	0	/	/
O=C(Nc1ccc(N2CCCC2)cc1)c1cc2ccccc2o1	0	1	65*	-27	26	4	-2
C=CCN(c1nc(C)cc(OC)n1)S(=O)(=O)c1ccc(C)cc1	-4	-1	97*	1	1	1	5
CCCCCC(=O)N1CC2(CC(c3cccc(NC(=O)[C@@H]4CCC(=O)N4)c3)=NO2)C[C@@H]1C(N)=O (stereo partly drawn)	0	-2	6	0	-1	/	/
COc1ccc(-c2ncnc(C(F)(F)F)c2-c2csc(C)n2)c(O)c1	35	1	-2	-6	0	/	/
Cc1cccc(OCC(=O)N=Nc2c(O)[nH]c3ccc([N+](=O)[O-])cc23)c1	-6	/	/	/	/	/	/
O=C(O)CSc1nc2sc3c(c2c(=O)n1-c1ccccc1)CCC3	11	0	13	5	-1	/	/
c1ccc(-c2nccc(-c3ccc(-n4cnc5ccccc54)cc3)n2)cc1	0	5	82*	-5	9	1	-7
Cc1ccc2[nH]c(CN3CCC(CO)(CC4CCCCO4)CC3)c(C)c2c1 (stereo not drawn)	-1	3	0	0	0	/	/
CCOc1cccc(=O)c2c(C)n(Cc3ccccc3)c(C)c12	-7	0	-3	-1	-2	/	/
COc1ccc2c(Cl)c(C(=O)N/N=C/c3ccc4c(c3)OCO4)sc2c1	0	3	62*	-2	16	2	-4
Cc1ccc(CNC(=O)[C@H]2C[C@@H]2[C@H](NP(=O)(c2ccccc2)c2ccccc2)c2ccccc2)o1	-3	0	71*	-5	0	2	0
NC(=O)CC(NC(=O)Cc1ccc(Br)cc1)c1ccc(NC2CCCC2)c([N+](=O)[O-])c1 (stereo not drawn)	-6	3	54*	-12	2	3	2
CCCNC(=O)Cn1c(=O)/c(=C/c2ccc(-c3cccc([N+](=O)[O-])c3)o2)s/c1=C\C(=O)C(C)(C)C	-8	-25	68*	1	2	17	23
Nc1cc(S(=O)(=O)Nc2ccccc2Cl)ccc1N1CCOCC1	-5	1	-3	2	0	/	/
C=CCn1c(SCc2nc3sc4c(c3c(=O)[nH]2)CCCC4)nc2ccccc2c1=O	-10	-2	55*	0	0	0	-9
Cc1cc(=O)[nH]c(N/N=C/CCc2ccccc2)n1	-1	0	56*	-1	0	4	28
Cc1cc(C)c(NC(=O)CSc2nc(COc3ccccc3)nc3ccccc23)c(C)c1	-4	1	70*	-4	0	0	-7
O=[N+]([O-])c1ccc2nc(-c3ccc(Cl)cc3)[nH]c2c1	-6	6	-21	0	4	/	/
CC(O)CC(=O)OC[C@]12CC[C@H]3[C@@](C)(CC[C@H]4C(C)(C)CCC[C@]34C)[C@@H]1CC(C1=CC(=O)OC1O)O2 (stereo partly drawn)	/	-1	39	0	2	/	/
Cc1ccc(CSCCNC(=O)c2ccc(NS(C)(=O)=O)cc2)cc1	-7	0	-4	3	2	/	/
COc1cc(C=NNc2ccccc2[N+](=O)[O-])cc(OC)c1OC	/	2	53*	-15	1	3	0
Cc1nnc(-c2ccco2)c2cn(-c3cccc(Br)c3)nc12	5	-4	91*	6	14	3	-3
SMILES	Scp-1 inhibitor	STEP inh	DNMT1 block	SUMO1 PPI mod	LMPTP inh	DNMT1 confirm	DNMT1 interf
CCOc1ccc(S(=O)(=O)N2CCC(C(=O)N3CCCC3)CC2)cc1C	2	-1	4	4	-1	/	/
O=C(COC(=O)c1cnccn1)NCCc1ccc(Cl)cc1	-7	1	-6	6	0	/	/
CSc1ccc(/C=C/C(=O)OCC(=O)NC2CCCCCC2)cc1	/	-2	65*	-9	0	1	6
Cc1nnc(NC(=O)c2cc(-c3ccncc3)nc3c(C)cccc23)s1	-1	6	0	4	0	/	/
Cc1cccc(CC(=O)NCCN2CCCCC2)c1	33	1	57*	1	1	-1	2
COc1ccccc1Nc1cc2cc(Br)ccc2c(=O)[nH]1	11	17	69*	23	9	0	3
O=C1c2ccccc2-c2onc3ccc(N4CCCC4)c1c23	7	-58	25	9	19	/	/
COC(=O)CN1C(=O)S/C(=C/c2ccc(N3CCCCC3)o2)C1=O	0	-58	67*	-130	2	70*	52*
COc1ccc(S(=O)(=O)N2CCOCC2)cc1NC(=O)c1cc(C)oc1C	-7	-1	65*	0	0	4	-1
CC1(C)C2CC[C@]3(C)C(CC=C4[C@@H]5C[C@@](C)(CO)[C@@H](O)C[C@]5(C(=O)O)CC[C@]43C)[C@@]2(C)CC[C@@H]1O (stereo partly drawn)	10	-1	-2	0	1	/	/
CCn1cc(C(=O)NCc2ccccc2F)c(=O)c2ccc(C)nc21	-12	1	3	15	-1	/	/
COc1ccc(N2C(=O)C(Cl)=C(N3CCCC3)C2=O)cc1	6	6	8	-29	-1	/	/
COc1ccc(NC(=O)CCCC(=O)OCC(F)(F)C(F)F)cc1	0	-4	75*	0	0	4	1
O=C1C(Cl)=C(NCCCO)C(=O)c2ccccc21	1	1	-9	-31	4	/	/
Clc1cccc(Cc2c(-c3ccco3)nc3ccc(Br)cn23)c1	/	0	68*	5	13	19	2
CC(=O)Nc1ccc(CN(C)c2c(C)nc3ccc(C(=O)N(C)Cc4ccco4)cn23)cc1	/	0	7	-10	-5	/	/

Assay outcomes as filed in PubChem BioAssay.
